# Compound activity (PubChem BioAssay)
# Rows were chosen to be rich in hits. Some 2.8% of all compounds tested hit in one or more screens of this group.
# pPAFAH FP inh: pPAFAH (human) enzyme inhibition | Q13093 | recombinant pPAFAH, FP-rhodamine probe fluorescence polarization | inhibition, % at 3.39 µM | hit rate 1.5% among 330,000 | AID 463082;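 active means inhibition above the mean inhibition across the screen plus 3 SD, cut at about 25% in these data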;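 further: inhibitors block binding of the rhodamine activity-based probe so polarization drops; 0% = enzyme with DMSO and 100% = wells lacking pPAFAH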
# PAFAH1B3 inh: inhibitors of human PAFAH1B3 | Q15102 | recombinant PAFAH1B3, FP-rhodamine probe, fluorescence polarization | inhibition, % at 3.39 µM | hit rate 0.28% among 340,000;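 active means inhibition above the screen-wide average of all tested compounds plus 3 SD, cut at about 25% in these data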;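 further: 0% = enzyme with DMSO only and 100% = wells lacking PAFAH1B3 protein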
# Target sequence (Q15102 whole entry, looked up): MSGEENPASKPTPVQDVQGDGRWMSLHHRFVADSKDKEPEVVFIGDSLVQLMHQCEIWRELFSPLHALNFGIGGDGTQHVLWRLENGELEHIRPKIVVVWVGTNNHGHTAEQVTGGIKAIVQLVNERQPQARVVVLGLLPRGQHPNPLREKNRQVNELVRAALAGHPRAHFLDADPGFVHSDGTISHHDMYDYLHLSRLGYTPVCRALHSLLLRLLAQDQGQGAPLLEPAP
# mABHD4 FP: inhibitors of mouse ABHD4. purified mABHD4, FP-Rh probe fluorescence polarization. Q8VD66. hit rate 0.54% among 370,000. AID 720543. inhibition, % at 8.92 µM;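 active means inhibition exceeding the mean over every tested compound plus 3 SD, cut at about 30% in these data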;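 further: 0% = plate median of compound wells and 100% = S159A mutant with DMSO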
#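 assay system = mABHD4 protein | compound dosing = single nominal dose of 8.92 µM, 0.89% DMSO final | read-out basis = percent inhibition of probe binding, normalized to plate controls | schedule = Enzyme–compound pre-incubation 45 min, then probe 60 min, both 25 °C | detection = fluorescence polarization, excitation 525 nm, emission 598 nm, BODIPY TMR filters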
# PAFAH2 FP inh: inhibitors of human PAFAH2; inhibition, % at 3.39 µM; hit rate 0.99% among 340,000; Q99487; recombinant PAFAH2, FP-rhodamine activity probe, fluorescence polarization; AID 492956;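 active means inhibition above the mean over all tested compounds plus 3 SD, cut at about 30% in these data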;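 further: inhibitors block probe labeling of enzyme so polarization drops; 0% = enzyme with DMSO and 100% = wells lacking PAFAH2 protein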
# HTRA1 inhibitor: HTRA1 (human) protease inhibition. hit rate 0.5% among 340,000. recombinant HTRA1, FP-rhodamine activity-based probe, fluorescence polarization. inhibition, % at 5.96 µM. Q92743. AID 504803; in the data active means inhibition above about 36%;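 further: 0% = enzyme with DMSO and 100% = wells lacking enzyme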
# PAFAH1B2 inh: inhibitors of human PAFAH1B2; hit rate 1.2% among 340,000; inhibition, % at 3.39 µM; recombinant PAFAH1B2, FP-rhodamine activity probe, fluorescence polarization;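 active means inhibition above the mean of all tested compounds plus 3 SD, cut at about 24% in these data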;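 further: 0% = enzyme with DMSO and 100% = wells lacking PAFAH1B2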
# Target sequence (P68402 whole entry, looked up): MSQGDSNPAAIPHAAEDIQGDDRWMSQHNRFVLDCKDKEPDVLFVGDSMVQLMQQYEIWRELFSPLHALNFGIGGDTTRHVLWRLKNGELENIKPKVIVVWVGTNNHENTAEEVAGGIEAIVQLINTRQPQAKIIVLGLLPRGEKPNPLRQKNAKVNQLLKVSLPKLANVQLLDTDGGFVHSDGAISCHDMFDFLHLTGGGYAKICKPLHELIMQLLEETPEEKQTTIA
# PAFAH1B3 conf FP: PAFAH1B3 (human) inhibition, confirmed. shares compounds with PAFAH1B3 inh. recombinant PAFAH1B3, FP-Rh activity-based probe, fluorescence polarization. inhibition, % at 3.39 µM. hit rate 30% among 390. AID 493032;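 active means average inhibition over triplicate runs above the hit cutoff set in the earlier primary screen, cut at about 25% in these data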;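 further: 0% = enzyme with DMSO and 100% = wells lacking PAFAH1B3 protein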
# Active calls of the source: *; nt = not tested or not shown; ! = repeats disagree.
SMILES,pPAFAH FP inh,PAFAH1B3 inh,mABHD4 FP,PAFAH2 FP inh,HTRA1 inhibitor,PAFAH1B2 inh,PAFAH1B3 conf FP
COc1cc(OC)c2cc(C(=O)N/N=C/c3ccccc3O)[nH]c2c1,22,29*,9,9,25,11,21
CC1(C)CC(=O)C=C(Nc2ccccc2NC(=O)c2cc(F)cc(F)c2)C1,nt,nt,-3,nt,nt,nt,nt
O=c1[nH]c(Nc2ccccc2)cc2ccccc12,-6,31*,9,2,10,8,18
COC(=O)[C@]12CCCCC=C1N(Cc1ccc(OC)cc1)C(=O)[C@@H]2CC(=O)NCc1cccs1,nt,nt,-2,nt,nt,nt,nt
CC[n+]1c(/C=C/N(C)c2ccccc2)oc2ccc(Cl)cc21,9,1,18,0,0,1,nt
COC(=O)C[C@@H]1CC[C@@H]2[C@@H](COc3ccc(NC(=O)Nc4ccccc4)cc3C(=O)N2C)O1,nt,nt,3,nt,nt,nt,nt
C=CCN(CC=C)C(=S)Nc1ccc2nsnc2c1,1,59*,-2,17,-1,17,4
COc1ccc(/C=C2\SC(=S)N(c3cccnc3)C2=O)cc1,5,8,2,0,2,-1,nt
C=CC(=O)Nc1sc2c(c1C(N)=O)CCCC2,-3,32*,-4,3,-5,-1,30*
CCOc1ccccc1/C=C\c1nc(O)c([N+](=O)[O-])c(=O)[nH]1,8,28*,-4,-5,-1,5,19
COC(=O)CCc1c(C)c(C(=O)c2cc(F)c(F)c(F)c2F)c2ccccn12,7,29*,0,12,-8,5,7
COc1ccccc1CNC(=O)C[C@H]1CC[C@H]2[C@H](COc3ccc(NS(=O)(=O)c4ccc(C)cc4)cc3C(=O)N2C)O1,nt,nt,15,nt,nt,nt,nt
COCCNC(=S)Nc1ccc2nsnc2c1,1,69*,2,20,4,19,4
CN(CCO)c1nc(N)c2c(N)nc3c(c2c1C#N)CC(=O)N3C1CCCC1,15,nt,nt,nt,nt,nt,nt
CCCC(C)C(=O)NC1CCCCN(Cc2ccccc2C)C1=O (configuration not stated),nt,nt,4,nt,nt,nt,nt
COc1cc2c(C#N)c(N3CCCC3)nc(N)c2c(N)n1,8,43*!,3,12,7,10,11
NS(=O)(=O)c1ccc(N=C2C(=O)Nc3ccccc32)cc1,-2,-1,2,-2,5,-2,nt
O=C(OCc1cn(Cc2cccc(F)c2F)nn1)N1CCCC1,nt,nt,5,nt,nt,nt,nt
CC1(C)C(=O)OC(c2cccn2-c2ccc([N+](=O)[O-])cc2)C2(CCCCC2)C1=O (configuration not stated),1,48*,-8,-2,1,1,5
C=CCN1C(=O)[C@H](CC(=O)NCc2cccc(C(F)(F)F)c2)[C@@]2(C(=O)OCC)CCCC=C12,nt,nt,-2,nt,nt,nt,nt
CC(=O)C(C(C)=O)C1(O)C(=O)c2ccccc2C1=O,-2,34*,8,-3,5,16,22
O=C1C(c2ccccc2)=[N+]([O-])c2ccccc21,5,28*,10,18,-11,5,13
O=[N+]([O-])c1ccc(N/N=C/c2c[nH]c3ccccc23)c(S(=O)(=O)Nc2ccc(Cl)cc2)c1,1,30*,9,27,4,15,16
CCCCCCCCNC(=O)C1CSCCS(=O)(=O)N1Cc1ccc(F)cc1 (configuration not stated),nt,nt,5,nt,nt,nt,nt
COc1cccc(C(C[N+](=O)[O-])c2c(C)[nH]n(-c3ccccc3)c2=O)c1 (configuration not stated),-1,4,-1,4,8,8,nt
SMILES,pPAFAH FP inh,PAFAH1B3 inh,mABHD4 FP,PAFAH2 FP inh,HTRA1 inhibitor,PAFAH1B2 inh,PAFAH1B3 conf FP
CS(=O)(=O)N1CCc2cc(-c3csc(NC(=O)Cc4cccs4)n3)ccc21,16,36*,-24,-6,-20,3,5
O=C(CSc1nnc(-c2cccs2)o1)Nc1cc(Cl)cc(Cl)c1,nt,nt,-13,nt,nt,nt,nt
O=C(CSc1nnnn1-c1ccccc1)NCC1(N2CCCCC2)CCCCC1,0,-3,2,1,-4,2,nt
C[C@@H]1O[C@@H](Oc2c(-c3cc(O)c(O)c(O)c3)oc3cc(O)cc(O)c3c2=O)[C@H](O)[C@H](O)[C@H]1O,-1,44*,10,-40,-16,5,22
O=c1c(O)c(-c2ccc(O)cc2)oc2cc(O)cc(O)c12,21,30*,10,2,2,11,24
Cc1ccccc1CSCCNC(=O)CCSc1ccccc1,4,2,-7,1,-19,18,nt
